Calls of active or inactive are those of the source. No cut-off for these calls is given here.
Assays:
[1] = test system: HeLa; assay: Antiproliferative activity against human HeLa cells by MTT assay; format: functional, cell-based
Outline: (§1)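 Growth inhibition rate calculated per compound. IC₅₀ derived by curve fitting.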

[2] = test system: A2780; assay: Antiproliferative activity against human A2780 cells by MTT assay; format: functional, cell-based; outline: as §1
[3] = test system: HeLa; assay: Induction of apoptosis in human HeLa cells assessed as increase in cleaved PARP1 protein levels after 24 hrs Western blot analysis
[4] = test system: HeLa; assay: Induction of apoptosis in human HeLa cells assessed as increase in p53 protein levels after 24 hrs Western blot analysis
[5] = (§2) Inhibition of pig brain tubulin polymerization measured every 1 min for 20 mins by spectrophotometric analysis; design: species or system Sus scrofa
[6] = species on record: Sus scrofa; assay: as §2
[7] = test system: HeLa; assay: Cell cycle arrest in human HeLa cells assessed as accumulation of cells at G2/M phase at 2 uM after 12 hrs by propidium iodide staining-based flow cytometric analysis (reference value: 17.6%); format: functional
Outline: (§3)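 HeLa cells treated with compound or DMSO, washed in PBS and fixed in 75% ethanol at -20 °C overnight. Stained with propidium iodide containing 0.1% RNase for 15 min in the dark at room temperature. DNA content read by flow cytometry to give cell-cycle phase distribution.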

[8] = test system: HeLa; assay: Induction of cell cycle arrest in human HeLa cells assessed as increase in cyclin B1 expression levels at 1.25 to 20 uM after 24 hrs by Western blot analysis; format: functional, cell-based
Outline: (§4)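 HeLa cells treated with compound or DMSO for 24 h and lysed; protein quantified by BCA. Run on 8-12% SDS-PAGE and blotted to PVDF. Blocked in 5% BSA/TBST for 1.5 h, primary antibody overnight at 4 °C, secondary 2 h at room temperature. Chemiluminescent detection.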

[9] = Cytotoxicity against HOSEC at 10 to 50 uM by MTT assay relative to control; details: human
[10] = test system: HeLa; assay: Induction of apoptosis in human HeLa cells assessed as early apoptotic cells at 1 uM after 72 hrs by Annexin V-FITC/propidium iodide staining-based flow cytometric analysis (reference value: […]); format: functional
[11] = test system: Mus musculus; assay: Toxicity in Balb/c nude mouse xenografted with human A2780 cells assessed as body weight at 20 mg/kg, ip measured immediately after first dose (reference value: 21.74 +/- 0.63 g); format: organism-based; details: in vivo
[12] = test system: HeLa; assay: Induction of apoptosis in human HeLa cells assessed as early apoptotic cells at 0.5 uM after 72 hrs by Annexin V-FITC/propidium iodide staining-based flow cytometric analysis (reference value: […]); format: functional
[13] = test system: HeLa; assay: Induction of apoptosis in human HeLa cells after 72 hrs by Annexin V-FITC/propidium iodide staining-based flow cytometric analysis; format: functional, cell-based
[14] = test system: HCT-116; assay: Antiproliferative activity against human HCT116 cells by MTT assay; format: functional, cell-based; outline: as §1
[15] = test system: HUVEC; assay: Antiangiogenic activity against HUVEC assessed as capillary like tube formation at 1 uM after 12 hrs by matrigel-based microscopic analysis; format: functional, cell-based; details: Homo sapiens
Outline: (§5)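 Matrigel pre-set in wells for 2 h at 37 °C, 5% CO₂. HUVECs (10⁴ per well) seeded in medium with compound or DMSO. Incubated 6-12 h, then capillary-like tube networks photographed under a microscope.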

[16] = test system: MDA-MB-231; assay: Inhibition of colony formation of human MDA-MB-231 cells incubated for 48 hrs followed by subsequent incubation for 7 to 10 days in fresh medium by gentian violet staining-based colony formation assay; format: functional, cell-based
Outline: (§6)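 MDA-MB-231 or A2780 cells seeded at 1000 per well and grown 48 h at 37 °C, 5% CO₂. Then exposed to compound or DMSO for 48 h, medium replaced, and grown a further 7-10 days. Colonies fixed with methanol for 20 min and stained with gentian violet for 30 min. Three independent runs.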

[17] = test system: HeLa; assay: Induction of apoptosis in human HeLa cells assessed as viable cells at 1 uM after 72 hrs by Annexin V-FITC/propidium iodide staining-based flow cytometric analysis (reference value: 87.6%); format: functional; details: read-out: Activity
[18] = test system: HeLa; assay: Induction of cell cycle arrest in human HeLa cells assessed as increase in phosphorylated histone H3 levels at 1.25 to 20 uM after 24 hrs by Western blot analysis; format: functional, cell-based; outline: as §4
[19] = test system: HeLa; assay: Induction of apoptosis in human HeLa cells assessed as late apoptotic cells at 0.5 uM after 72 hrs by Annexin V-FITC/propidium iodide staining-based flow cytometric analysis (reference value: 3.3%); format: functional
[20] = test system: HeLa; assay: Induction of apoptosis in human HeLa cells assessed as necrotic cells at 1 uM after 72 hrs by Annexin V-FITC/propidium iodide staining-based flow cytometric analysis (reference value: 0.5%); format: functional
[21] = test system: HeLa; assay: Induction of apoptosis in human HeLa cells assessed as late apoptotic cells at 1 uM after 72 hrs by Annexin V-FITC/propidium iodide staining-based flow cytometric analysis (reference value: 3.3%); format: functional
[22] = test system: HeLa; assay: Induction of apoptosis in human HeLa cells assessed as early apoptotic cells at 2 uM after 72 hrs by Annexin V-FITC/propidium iodide staining-based flow cytometric analysis (reference value: […]); format: functional
[23] = test system: HUVEC; assay: Antiangiogenic activity against HUVEC assessed as capillary like tube formation at 2 uM after 6 to 12 hrs by matrigel-based microscopic analysis; format: functional, cell-based; details: Homo sapiens; outline: as §5
[24] = test system: MDA-MB-231; assay: Antiproliferative activity against human MDA-MB-231 cells by MTT assay; format: functional, cell-based; outline: as §1
[25] = test system: HeLa; assay: Induction of apoptosis in human HeLa cells assessed as late apoptotic cells at 2 uM after 72 hrs by Annexin V-FITC/propidium iodide staining-based flow cytometric analysis (reference value: 3.3%); format: functional
[26] = test system: HeLa; assay: Cell cycle arrest in human HeLa cells assessed as accumulation of cells at G2/M phase after 24 hrs by propidium iodide staining-based flow cytometric analysis; format: functional; outline: as §3
[27] = test system: HeLa; assay: Induction of apoptosis in human HeLa cells assessed as viable cells at 0.5 uM after 72 hrs by Annexin V-FITC/propidium iodide staining-based flow cytometric analysis (reference value: 87.6%); format: functional; details: read-out: Activity
[28] = test system: HeLa; assay: Induction of apoptosis in human HeLa cells assessed as necrotic cells at 0.5 uM after 72 hrs by Annexin V-FITC/propidium iodide staining-based flow cytometric analysis (reference value: 0.5%); format: functional
[29] = test system: A2780; assay: Antitumor activity against human A2780 cells xenografted in Balb/c nude mouse assessed as tumor growth inhibition at 20 mg/kg, ip administered every other day relative to control; format: functional; details: read-out: TGI
[30] = test system: HeLa; assay: Induction of apoptosis in human HeLa cells assessed as necrotic cells at 2 uM after 72 hrs by Annexin V-FITC/propidium iodide staining-based flow cytometric analysis (reference value: 0.5%); format: functional
[31] = test system: A2780; assay: Inhibition of colony formation of human A2780 cells incubated for 48 hrs followed by subsequent incubation for 7 to 10 days in fresh medium by gentian violet staining-based colony formation assay; format: functional, cell-based; outline: as §6
[32] = test system: Mus musculus; assay: Toxicity in Balb/c nude mouse xenografted with human A2780 cells assessed as body weight at 20 mg/kg, ip administered every other day measured at end of study (reference value: 22.35 +/- 0.74 g); format: organism-based; details: in vivo
[33] = test system: HeLa; assay: Induction of apoptosis in human HeLa cells assessed as viable cells at 2 uM after 72 hrs by Annexin V-FITC/propidium iodide staining-based flow cytometric analysis (reference value: 87.6%); format: functional; details: read-out: Activity
[34] = test system: MDA-MB-231; assay: Inhibition of colony formation of human MDA-MB-231 cells at 800 nM incubated for 48 hrs followed by subsequent incubation for 7 to 10 days in fresh medium by gentian violet staining-based colony formation assay; format: functional, cell-based; outline: as §6
[35] = Cytotoxicity against HOSEC at 50 uM by MTT assay relative to control; details: human
[36] = Cytotoxicity against HOSEC at 10 uM by MTT assay relative to control; details: human

## COc1ccc(C2C(=O)NC(=O)N2c2cc(OC)c(OC)c(OC)c2)cc1 (stereo not given)
[1]
  IC50: > 50 µM
[2]
  IC50: > 50 µM

## COc1cc(C2C(=O)NC(=O)N2c2ccc3c(ccn3S(=O)(=O)c3ccc(C)cc3)c2)cc(OC)c1OC (stereo not given)
[1]
  IC50: > 50 µM
[2]
  IC50: > 50 µM

## COc1ccc(N2C(=O)N(C)C(=O)C2c2cc(OC)c(OC)c(OC)c2)cc1N (stereo not given)
[1]
  IC50: 0.251 µM
[3]
  Activity: Dose-dependent effect
[4]
  Activity: Dose-dependent effect
[5]
  IC50: 16.2 µM
[6]
  inhibition: Dose-dependent effect
[7]
  Activity: 91.4%
[8]
  Activity: Active
[9]
  Activity: ≤ 33%
[10]
  Activity: 47.8%
[11]
  Activity: 21.62 g
[12]
  Activity: 25.3%
[13]
  Activity: Dose-dependent effect
[14]
  IC50: 265 nM
[15]
  Activity: Active
[16]
  inhibition: Dose-dependent effect
[17]
  viability at 1 µM: 43.2%
[2]
  IC50: 0.186 µM
[18]
  Activity: Active
[19]
  Activity: 6.1%
[20]
  Activity: 0.3%
[21]
  Activity: 8.7%
[22]
  Activity: 53%
[23]
  Activity: Active
[24]
  IC50: 279 nM
[25]
  Activity: 17.5%
[26]
  Activity: Dose-dependent effect
[27]
  viability at 0.5 µM: 67.8%
[28]
  Activity: 0.8%
[29]
  inhibition in vivo at 20 mg/kg: 46.9%
[30]
  Activity: 2.2%
[31]
  inhibition: Dose-dependent effect
[32]
  Activity: 22.05 g
[33]
  viability at 2 µM: 27.3%
[34]
  inhibition: Active

## COc1cc(C2C(=O)NC(=O)N2c2cccc(O)c2)cc(OC)c1OC (stereo not given)
[1]
  IC50: > 50 µM
[2]
  IC50: > 50 µM

## COc1ccc(N2C(=O)NC(=O)C2c2cc(OC)c(OC)c(OC)c2)cc1O (stereo not given)
[1]
  IC50: 0.665 µM
[14]
  IC50: 945 nM
[2]
  IC50: 0.815 µM
[24]
  IC50: 768 nM

## CC(=O)O[C@H]1C(=O)[C@@]2(C)[C@H]([C@H](OC(=O)c3ccccc3)[C@]3(O)C[C@H](OC(=O)[C@H](O)[C@@H](NC(=O)c4ccccc4)c4ccccc4)C(C)=C1C3(C)C)[C@]1(OC(C)=O)CO[C@@H]1C[C@@H]2O [PACLITAXEL]
[35]
  Activity: 94%
[36]
  Activity: 51%

## CCN1C(=O)C(c2cc(OC)c(OC)c(OC)c2)N(c2ccc(OC)c(N)c2)C1=O (stereo not given)
[1]
  IC50: 3.31 µM
[2]
  IC50: 1.91 µM

## COc1cc(C2C(=O)NC(=O)N2c2ccc3ncccc3c2)cc(OC)c1OC (stereo not given)
[1]
  IC50: > 50 µM
[2]
  IC50: > 50 µM

## COc1cc(C2C(=O)NC(=O)N2c2ccc(C)c(N)c2)cc(OC)c1OC (stereo not given)
[1]
  IC50: 0.933 µM
[14]
  IC50: 988 nM
[2]
  IC50: 1.05 µM
[24]
  IC50: 1170 nM

## COc1ccc(N2C(=O)NC(=O)C2c2cc(OC)c(OC)c(OC)c2)cn1 (stereo not given)
[1]
  IC50: > 50 µM
[2]
  IC50: > 50 µM

## COc1ccc(N2C(=O)N(CCO)C(=O)C2c2cc(OC)c(OC)c(OC)c2)cc1N (stereo not given)
[1]
  IC50: 3.6 µM
[2]
  IC50: 6.62 µM

## COc1cc(C2C(=O)N(C)C(=O)N2c2ccc(C)c(N)c2)cc(OC)c1OC (stereo not given)
[1]
  IC50: 0.631 µM
[14]
  IC50: 681 nM
[2]
  IC50: 0.679 µM
[24]
  IC50: 1190 nM

## COc1ccc(N2C(=S)NC(=O)C2c2cc(OC)c(OC)c(OC)c2)cc1 (stereo not given)
[1]
  IC50: > 50 µM
[2]
  IC50: > 50 µM

## COc1cc(C2C(=O)NC(=O)N2c2ccc3[nH]ccc3c2)cc(OC)c1OC (stereo not given)
[1]
  IC50: > 50 µM
[2]
  IC50: 8.41 µM

## COc1ccc(N2C(=S)NC(=O)C2c2cc(OC)c(OC)c(OC)c2)cc1O (stereo not given)
[1]
  IC50: > 50 µM
[2]
  IC50: > 50 µM

## COc1cc(C2C(=O)NC(=O)N2c2cc(OC)c(OC)c(OC)c2)cc(OC)c1OC (stereo not given)
[1]
  IC50: > 50 µM
[2]
  IC50: > 50 µM

Reference: ChEMBL document CHEMBL4177684, “Design, synthesis, and biological evaluation of hydantoin bridged analogues of combretastatin A-4 as potential anticancer agents” (Bioorg Med Chem, 2017)
